The IC50 is the concentration needed to halve the response being measured. A lower IC50 goes with greater potency in that assay. A word on the Ki: it is a measure of affinity in units of concentration, obtained from inhibition or displacement. A low value points to higher affinity. For orientation: solubility means how much of the substance goes into solution per volume. Read a low solubility as a poorly soluble substance. Usually EC50 stands for the concentration that produces a half-maximal response.

Values after ≈ are worked out from the molar mass of the structure shown. Active and inactive are the calls of the source. No cut-off for these calls is given here.

This note sets out measurements from ChEMBL document CHEMBL4619807, “Exploration of Alternative Scaffolds for P2Y14 Receptor Antagonists Containing a Biaryl Core” (J Med Chem, 2020).

The target in data set [1] is T1, P2Y purinoceptor 14 (Homo sapiens, UniProt Q15391).
T1 sequence (Q15391 whole entry): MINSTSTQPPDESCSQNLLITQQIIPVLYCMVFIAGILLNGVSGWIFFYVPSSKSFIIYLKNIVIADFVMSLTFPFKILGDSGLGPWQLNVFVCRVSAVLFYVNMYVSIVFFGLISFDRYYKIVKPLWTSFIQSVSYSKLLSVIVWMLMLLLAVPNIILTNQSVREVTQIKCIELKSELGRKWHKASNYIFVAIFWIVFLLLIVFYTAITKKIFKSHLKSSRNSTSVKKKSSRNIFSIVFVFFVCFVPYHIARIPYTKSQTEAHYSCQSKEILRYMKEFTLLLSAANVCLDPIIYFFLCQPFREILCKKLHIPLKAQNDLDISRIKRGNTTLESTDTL
Put plainly: Inhibition of MRS4174 binding to human P2Y14R expressed in CHO cells pre-incubated for 30 mins before MRS4174 addition and further incubated for 30 mins at pH 7.4 by flow cytomtery based competitive fluorescence assay. It is filed as cell-based.

Data set [2] in a line: Binding affinity to 5HT6 receptor (unknown origin). Details: species or system Homo sapiens.
Data set [3] has as its target T2, P2Y purinoceptor 14 (Mus musculus, UniProt Q9ESG6).
T2 sequence (Q9ESG6 whole entry): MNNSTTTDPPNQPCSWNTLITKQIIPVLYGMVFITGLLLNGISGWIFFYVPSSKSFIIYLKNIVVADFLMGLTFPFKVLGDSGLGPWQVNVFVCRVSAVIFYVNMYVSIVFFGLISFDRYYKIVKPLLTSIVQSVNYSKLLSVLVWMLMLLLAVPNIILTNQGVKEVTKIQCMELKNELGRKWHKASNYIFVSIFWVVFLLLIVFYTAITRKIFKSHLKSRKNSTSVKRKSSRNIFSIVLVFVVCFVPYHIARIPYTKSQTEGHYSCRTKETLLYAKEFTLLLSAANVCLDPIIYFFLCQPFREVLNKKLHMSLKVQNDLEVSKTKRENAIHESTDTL
Put plainly: Inhibition of MRS4174 binding to mouse P2Y14R expressed in HEK293 cells pre-incubated for 30 mins before MRS4174 addition and further incubated for 30 mins by flow cytomtery based competitive fluorescence assay. The data set is classed as cell-based. In outline: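 Competitive whole-cell binding in HEK293 cells stably expressing N-terminally HA-tagged mouse P2Y14R, grown in a 24-well plate to 80–90% confluency. Antagonist given at 1 nM–100 μM in serum-containing EMEM for 30 min at 37 °C, then tracer added at 20 nM final for 30 min.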

The species named for a further data set is Homo sapiens. Put plainly: Selectivity index, ratio of IC50 for inhibition of MRS4174 binding to human P2Y14R expressed in CHO cells to IC50 for inhibition of MRS4174 binding to mouse P2Y14R expressed in […] cells. The data set is classed as cell-based. The procedure, abridged: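 Ratio of human to mouse IC50 from fluorescent-tracer binding. Human P2Y14R was in CHO cells in a 96-well format. Mouse P2Y14R was in HEK293 cells, with 30 min antagonist pre-incubation and then 20 nM tracer for 30 min at 37 °C. Both read by flow cytometry.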

The nature of data set [4]: Binding affinity to sigma 2 receptor (unknown origin). Details: species or system Homo sapiens.
Data set [5] has as its target Delta-type opioid receptor (Homo sapiens, UniProt P41143). Put plainly: Binding affinity to DOR (unknown origin).
Data set [6] is described as follows: Unbound fraction in mouse plasma. The data set is classed as ADME, cell-free. The procedure, abridged: (§1)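 Plasma protein binding measured at 10 μM compound in human and mouse plasma, expressed as percent unbound (mean ± SD). Verapamil and warfarin were positive controls.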
A short description of data set [7]: Aqueous solubility at pH 4 by pION method. Conditions: buffer. It is filed as physicochemical. In outline:
(§2)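 Equilibrium aqueous solubility measured by the pION method at pH 4.0 and at pH 7.4, in μg/mL; mean ± SD.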

Data set [8] is described as follows: Lipophilicity, change in Constant K of the compound by RP-HPLC analysis relative to PPTN. The data set is classed as physicochemical. In outline: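 Lipophilicity taken from reversed-phase HPLC retention time on a C18 column. Elution used a 20 min gradient of 10 to 100% acetonitrile in 10 mM triethylammonium acetate. Reported as Δk against the reference antagonist.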

The nature of data set [9]: Unbound fraction in human plasma. It is filed as ADME, cell-free. The procedure, abridged:
as §1

A short description of data set [10]: Aqueous solubility at pH 7.4 by pION method. The data set is classed as physicochemical. Conditions: buffer. In outline: as §2
The target in data set [11] is T3, Cannabinoid receptor 1 (Homo sapiens, UniProt P21554). The experiment in a line: Antagonist activity at CB1 receptor (unknown origin). The procedure, abridged:
(§3)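 Tested through the Psychoactive Drug Screening Program as functional agonist and antagonist at CB1 and CB2 cannabinoid receptors, with an upper test concentration of 10 μM.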

The target in data set [12] is T4, Cannabinoid receptor 2 (Homo sapiens, UniProt P34972). The experiment in a line: Agonist activity at CB2 receptor (unknown origin). The procedure, abridged: as §3
In data set [13] the target is T4, Cannabinoid receptor 2. The experiment in a line: Antagonist activity at CB2 receptor (unknown origin). In outline: as §3
In data set [14] the target is T3, Cannabinoid receptor 1. The experiment in a line: Agonist activity at CB1 receptor (unknown origin). In outline: as §3
Another data set has as its system Mus musculus. The experiment in a line: Antiasthmatic activity in Aspergillus oryzae protease-mediated C57BL/6J mouse model of allergic asthma assessed as reduction in eosinophil infiltration in bronchoalveolar lavage fluid at 10 mg/kg, ip dosed 30 mins before OVA aerosol challenge and measured 2 days post-challenge by cell differential count assay. The data set is classed as functional, organism-based.

T4 sequence (P34972 whole entry): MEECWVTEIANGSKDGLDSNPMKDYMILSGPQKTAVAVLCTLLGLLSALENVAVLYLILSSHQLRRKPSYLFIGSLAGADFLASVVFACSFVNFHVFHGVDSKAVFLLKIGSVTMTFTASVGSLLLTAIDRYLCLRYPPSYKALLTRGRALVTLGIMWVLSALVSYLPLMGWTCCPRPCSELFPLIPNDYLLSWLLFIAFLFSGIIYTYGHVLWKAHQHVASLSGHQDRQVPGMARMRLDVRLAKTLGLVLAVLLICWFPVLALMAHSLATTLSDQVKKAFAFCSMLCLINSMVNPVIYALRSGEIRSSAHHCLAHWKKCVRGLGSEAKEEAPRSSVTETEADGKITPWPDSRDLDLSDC
T3 sequence (P21554 whole entry): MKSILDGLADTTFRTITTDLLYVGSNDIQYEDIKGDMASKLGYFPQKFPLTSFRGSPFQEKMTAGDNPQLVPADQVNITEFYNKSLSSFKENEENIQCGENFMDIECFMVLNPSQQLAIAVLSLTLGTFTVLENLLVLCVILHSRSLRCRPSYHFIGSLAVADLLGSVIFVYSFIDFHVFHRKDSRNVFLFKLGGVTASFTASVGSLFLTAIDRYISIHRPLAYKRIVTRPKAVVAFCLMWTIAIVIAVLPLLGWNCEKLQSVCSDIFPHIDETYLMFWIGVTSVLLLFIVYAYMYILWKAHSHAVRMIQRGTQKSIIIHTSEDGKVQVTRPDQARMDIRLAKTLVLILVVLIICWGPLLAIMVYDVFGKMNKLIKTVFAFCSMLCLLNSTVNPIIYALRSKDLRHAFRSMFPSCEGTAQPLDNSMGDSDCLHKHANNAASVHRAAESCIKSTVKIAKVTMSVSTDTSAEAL
Chain of Delta-type opioid receptor (P41143 whole entry): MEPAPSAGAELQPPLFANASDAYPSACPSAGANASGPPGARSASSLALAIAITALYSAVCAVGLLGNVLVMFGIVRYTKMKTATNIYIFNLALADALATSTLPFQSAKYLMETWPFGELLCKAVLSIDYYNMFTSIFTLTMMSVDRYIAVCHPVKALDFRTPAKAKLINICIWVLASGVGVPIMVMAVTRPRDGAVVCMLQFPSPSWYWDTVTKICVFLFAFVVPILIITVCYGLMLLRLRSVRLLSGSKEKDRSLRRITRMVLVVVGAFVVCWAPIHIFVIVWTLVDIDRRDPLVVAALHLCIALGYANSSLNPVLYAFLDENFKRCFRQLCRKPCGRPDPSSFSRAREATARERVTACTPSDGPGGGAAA

For `O=C(O)c1cc(-c2ccc(C34CCNCC3C4(F)F)cc2)cc(-n2cc(-c3ccc(C(F)(F)F)cc3)nn2)c1` (stereo not given), on P2Y purinoceptor 14 [1], the IC50 is 639 nM.

Compound `NC(=O)c1ccc(-c2cc(C(=O)O)cc(-n3cc(-c4ccc(C(F)(F)F)cc4)nn3)c2)cc1` returned a Ki in data set [2] of 6890 nM. On P2Y purinoceptor 14 [3], this compound gave an IC50 of 902 nM. Besides, the Ratio IC50 in the data set filed under Homo sapiens was 3.4.

As for `O=C(O)c1[nH]c(-c2ccc(C3=CCNCC3)cc2)cc1-n1cc(-c2ccc(C(F)(F)F)cc2)nn1`, the IC50 on P2Y purinoceptor 14 [1] is above 100000 nM.

Take `O=C(O)c1cc(-c2ccc(C34CCNCC3C4)cc2)cc(-n2cc(-c3ccc(C(F)(F)F)cc3)nn2)c1` (stereo not given): the Ki in [4] was 300 nM; in data set [5], 2630 nM. For the same compound, the IC50 amounted to 359 nM on P2Y purinoceptor 14 [1] and 1160 nM on P2Y purinoceptor 14 [3]. Further, the Ratio IC50 in the data set filed under Homo sapiens worked out at 3.3.

In the case of `NC(=O)c1cc(-c2ccc(C3CCNCC3)cc2)cc(-n2cc(-c3ccc(C(F)(F)F)cc3)nn2)c1`, the IC50 at P2Y purinoceptor 14 [1] is above 100000 nM.

In the case of `C[N+]12CCC(c3ccc(-c4cc(C(=O)O)cc5cc(-c6ccc(C(F)(F)F)cc6)ccc45)cc3)(CC1)CC2`, the figures for the Fu in data set [6] and in data set [9] were 0.94% and 1.13%, respectively. Besides, the figures for the solubility in [7] and in data set [10] were 2.24 µg/mL and 1.72 µg/mL, respectively. Also, the “fold change (FC)” value in data set [8] came out at 0.24. Besides, the IC50 at P2Y purinoceptor 14 [1] turned out to be 38.3 nM; at P2Y purinoceptor 14 [3] it was 56.3 nM.

For `O=C(O)c1cc(-c2ccc(C3CCNCC3)cc2)c2ccc(-c3ccc(C(F)(F)F)cc3)cc2c1` [PPTN], the EC50 at Cannabinoid receptor 1 [11], at Cannabinoid receptor 2 [12], on Cannabinoid receptor 2 [13] and at Cannabinoid receptor 1 [14] was above 10000 nM throughout. Moreover, the solubility amounted to 1.1 µg/mL (≈ 2.31 µM) in data set [7] and 0.36 µg/mL (≈ 0.757 µM) in data set [10]. Also, the result in the data set with Mus musculus was Active.
